Compound activity from PubChem BioAssay.
An excerpt weighted towards active compounds, which were near 2.3% of everything screened.
GPR7 antag – human neuropeptides B/W receptor 1 antagonism; GPR7-expressing cells, fluorescence antagonist assay; inhibition, % at 4.4 µM; 290,000 compounds, 1.1% hits; AID 1861; in the data active = inhibition above about 16%, passing the limit was not always enough;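 note: cells stimulated with the agonist NPW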
p-CIP stab down – compounds decreasing mouse p/CIP protein stability; Q05BA5; F442A p/CIP-EGFP cells, EGFP fluorescence, 16 h; decrease of EGFP signal, % at 10 µM; 290,000 compounds, 0.01% hits;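 active = EGFP signal decrease of at least 30% at 10 µM or well 3 SD below plate mean, unless failing retest; inactive = the rest, including hits failing retest or dose response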
T cell HTS – T cell immune modulators affecting CD8 T cell-vesicle binding; 2C CD8+ T cell-vesicle binding, flow cytometry; hits give low values; response (vesicle binding), % at 7 µM; 330,000 compounds, 0.068% hits; AID 2052;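 active = response, share of CD8 T cells binding vesicles, and their 90th percentile fluorescence all below set limits, cut at about 80% in these data, passing the limit was not always enough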;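 note: values below 100% mean blocked vesicle binding to the CD8+ T cells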
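Material: 2C TCR transgenic mouse naive CD8+ T cells, MACS-purified. Also added: QL9-charged Drosophila Ld/ICAM-1/B7-1 vesicles. Timing: binding 1.5 h at 37 °C. Measured by: high-throughput flow cytometry with anti-B7-1 and anti-CD8 staining. Read-out: percent CD8+ FL2 mean versus row control. Controls: Unloaded micro-vesicles (low), QL9 vesicles with 0.7% DMSO (high).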
DSG3 Ab inh – blocks pemphigus antibody binding to human desmoglein-3; P32926; DSG3-coupled beads, scFv-anti-DSG3-GFP binding, flow cytometry; hits give low values; binding (percent of control), % at 10 µM; 310,000 compounds, 0.48% hits; AID 588358;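 active = binding more than 3 SD below its plate's average and above zero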;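 note: hits lower antibody fragment binding to DSG3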
CHT allo act – allosterically activates the human high affinity choline transporter | B-score at 10 µM | 310,000 compounds, 0.49% hits | Q9GZV3 | CHT-expressing cells, membrane potential dye, choline EC20; hits give high values; LV-AA mutant CHT in HEK293 cells;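 active = initial fluorescence not abnormally high and integrated response B-score, plate-corrected, over 3 SD above library mean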
Target sequence (Q9GZV3 whole entry, looked up): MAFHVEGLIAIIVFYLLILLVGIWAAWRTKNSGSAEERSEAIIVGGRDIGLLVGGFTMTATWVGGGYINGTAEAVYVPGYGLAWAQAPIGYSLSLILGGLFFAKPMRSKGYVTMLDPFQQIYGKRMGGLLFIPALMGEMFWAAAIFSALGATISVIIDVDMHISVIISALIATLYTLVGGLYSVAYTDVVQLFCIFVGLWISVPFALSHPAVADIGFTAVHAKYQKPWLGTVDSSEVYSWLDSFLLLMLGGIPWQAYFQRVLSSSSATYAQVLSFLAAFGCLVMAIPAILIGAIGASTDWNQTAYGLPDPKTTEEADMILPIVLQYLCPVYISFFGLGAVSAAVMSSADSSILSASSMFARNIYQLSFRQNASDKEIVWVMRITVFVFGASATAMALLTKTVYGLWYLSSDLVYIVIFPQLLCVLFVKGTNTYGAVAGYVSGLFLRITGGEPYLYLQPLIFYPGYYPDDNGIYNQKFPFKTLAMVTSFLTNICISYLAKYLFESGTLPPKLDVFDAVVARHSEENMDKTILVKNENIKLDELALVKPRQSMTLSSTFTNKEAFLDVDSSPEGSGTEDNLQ
CHT block – inhibitors of human choline transporter CHT; Q9GZV3; CHT-expressing cells, membrane potential dye, choline response; hits give low values; B-score at 10 µM; 310,000 compounds, 0.86% hits;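 active = B-score over 3 SD under the library average, and starting fluorescence ratio not unusually high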;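 note: choline stimulus applied at its EC90 after an EC20 pre-addition; B-score computed on integrated fluorescence ratio after choline addition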
GPR7 antag conf – confirmation of human GPR7 antagonists | shares compounds with GPR7 antag | GPR7-expressing cells, calcium fluorescence antagonist mode | AID 1952 | 2,400 compounds, 52% hits | inhibition, % at 4.4 µM; in the data active = inhibition above about 24%;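 note: stimulated with the GPR7 agonist NPW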
MCHR1 antag – counter-screen for GPR7 antagonists: antagonists of human MCHR1 | AID 2148 | 2,400 compounds, 62% hits | shares compounds with GPR7 antag | inhibition, % at 4.4 µM | MCHR1-expressing cells, fluorescence antagonist assay; in the data active = inhibition above about 22%
CHT inh conf – confirmation of human choline transporter CHT inhibitors; shares compounds with CHT block; 2,400 compounds, 70% hits; CHT-expressing cells, choline membrane potential dye; LV-to-AA substituted CHT, HEK293 cells; CHT activity remaining % of control (hits give low values), % at 10 µM;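 active = choline transporter activity left, mean of duplicates at 10 µM, below buffer-only control mean minus 3 SD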;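 note: depolarization triggered by choline at its EC90 following an EC20 pre-addition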
HEK293 CHT ctr – activity in parental HEK293 cells lacking CHT; shares compounds with CHT block; AID 493222; membrane potential dye, choline response; active = decrease or increase beyond buffer ±3SD; membrane potential ratio readout (active if shifted either direction beyond buffer ±3SD; no single direction) at 10 µM; 2,400 compounds, 4% hits;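 note: parental cells lack the transporter so any hit is non-specific; ratio is peak minus trough fluorescence over baseline after EC90 choline challenge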
Each line names hits and unclear results; the compound was inactive in the other large screens (follow-up assays come after a bar, where shown).

CC(C)CCN1CCN(Cc2cccc3nonc23)CC1CCO (centres undefined)	GPR7 antag 24.3 | GPR7 antag conf inactive | MCHR1 antag inactive
C[C@H]1CN([C@@H](C)CO)C(=O)CCCn2nncc2CO[C@H]1CN(C)S(=O)(=O)c1ccc(F)cc1	none (no result: GPR7 antag, p-CIP stab down, T cell HTS, CHT allo act, CHT block)
Cc1cc(=O)n(C)c(=O)n1CCCCCOc1cccc([N+](=O)[O-])c1	none
CC(C)(C)n1nnnc1C(c1ccncc1)N1CCN(C2CCCCC2)CC1 (centres undefined)	none
O=C(CCl)NC1(C(=O)O)CCCC1	none (no result: GPR7 antag, p-CIP stab down, T cell HTS, CHT allo act, CHT block)
CCOC(=O)c1cnc2ccc(C)cc2c1Sc1ccccc1	none
Cc1ccnc2nc(C(=O)OCC(=O)N3CC(C)CC(C)C3)nn12 (centres undefined)	none (no result: GPR7 antag, p-CIP stab down, T cell HTS, CHT allo act, CHT block)
O=C(NC1CCCCC1)c1ccc(S(=O)(=O)NCc2ccco2)cc1	GPR7 antag 34, CHT block -5.5 | GPR7 antag conf inactive | MCHR1 antag 25 | CHT inh conf inactive | HEK293 CHT ctr inactive
O=C(c1ccc2c(c1)OCO2)N(CC1CCCO1)C1(C(=O)NC2CCCCC2)CCCCC1 (centres undefined)	GPR7 antag 33.7 (no result: DSG3 Ab inh) | GPR7 antag conf 28.5 | MCHR1 antag 29.8
CCCOc1ccc(C(=O)NNC(=S)NC(=O)c2cccs2)cc1	GPR7 antag 52, CHT block -9.4 | GPR7 antag conf 42 | MCHR1 antag 37 | CHT inh conf inactive | HEK293 CHT ctr inactive
Clc1ccc(-c2c[n+](Cc3ccc(Br)cc3)c3n2CCCCC3)cc1	none
COc1cccc(CN(C)C(=O)c2cc(COc3ccc4ncccc4c3)on2)c1	GPR7 antag 33, CHT block -6 | GPR7 antag conf 40 | MCHR1 antag 57 | CHT inh conf inactive | HEK293 CHT ctr inactive
Cc1ccc(Cn2c(=N)n(CC(O)COc3ccccc3)c3ccccc32)cc1 (centres undefined)	GPR7 antag 29, CHT block -8.2 | GPR7 antag conf 43 | MCHR1 antag 71 | CHT inh conf 38% | HEK293 CHT ctr inactive
O=C(NCc1ccco1)c1ccc(OC2CCN(Cc3ccccn3)CC2)cc1	none (no result: GPR7 antag, p-CIP stab down, T cell HTS, CHT allo act, CHT block)
CC(C)CCNC(=O)C(c1ccco1)N(Cc1cccs1)C(=O)Cn1nnc2ccccc21 (centres undefined)	GPR7 antag 33.1 (no result: T cell HTS, CHT allo act, CHT block) | GPR7 antag conf inactive | MCHR1 antag inactive
CCCCc1cc(O)c(CCCC)c(O)c1	GPR7 antag 93, CHT block -5.2 (no result: DSG3 Ab inh) | GPR7 antag conf 93 | MCHR1 antag 96 | CHT inh conf 67% | HEK293 CHT ctr inactive
O=C(Cn1cc(C(=O)C(=O)N2CCOCC2)c2ccccc21)Nc1cccc(C(F)(F)F)c1	none (no result: GPR7 antag, p-CIP stab down, T cell HTS, CHT allo act, CHT block)
Cc1cccc(Cn2c(C)nc3ccc([N+](=O)[O-])cc3c2=O)c1	GPR7 antag 45 | GPR7 antag conf 36 | MCHR1 antag 43
CCOc1ccccc1NC(=O)c1nc(S(=O)(=O)Cc2ccccc2)ncc1Cl	none
CN(C)C(CNC(=O)c1ccc2c(c1)S(=O)(=O)c1ccccc1C2=O)c1ccco1 (centres undefined)	none
C[C@@H]1CN([C@H](C)CO)C(=O)CCCn2nncc2CO[C@@H]1CN(C)S(=O)(=O)c1ccccc1	none (no result: GPR7 antag, p-CIP stab down, T cell HTS, CHT allo act, CHT block)
C[C@H](O)[C@@H]1C(=O)N2CCc3ccc(-c4ccccc4)cc3[C@@H]2C[C@@H]1N(C)C(=O)c1ccco1	none (no result: GPR7 antag, p-CIP stab down, T cell HTS, CHT allo act, CHT block)
Cc1ccc(CN2CCN(Cc3cn(C(C)C)c4ccccc34)CC2CCO)o1 (centres undefined)	none
C=CCSc1nsc(NC(=O)Nc2ccc(F)cc2)n1	GPR7 antag 36, CHT block -7.8 | GPR7 antag conf 61 | MCHR1 antag 61 | CHT inh conf inactive | HEK293 CHT ctr inactive
CCCS(=O)(=O)c1ccc(COC(=O)Cc2ccc([N+](=O)[O-])cc2)cc1	GPR7 antag 28.1 | GPR7 antag conf 25.4 | MCHR1 antag 24.8
FC(F)(F)c1cccc(-c2nc3nc(Cl)c(Cl)nc3[nH]2)c1	GPR7 antag 25, CHT block -7.8 | GPR7 antag conf 37 | MCHR1 antag 48 | CHT inh conf 50% | HEK293 CHT ctr inactive
C[C@@H]1CN([C@H](C)CO)C(=O)c2c(c3ccccc3n2C)-c2ccccc2CO[C@H]1CN(C)C(=O)CCC(F)(F)F	none (no result: GPR7 antag, p-CIP stab down, T cell HTS, CHT allo act, CHT block)
Oc1ccc(CCc2ccccn2)cc1	none (no result: GPR7 antag, p-CIP stab down, T cell HTS, CHT allo act, CHT block)
CC(C)Oc1ccc(C(=O)Nc2cc(S(=O)(=O)N3CCOCC3)ccc2N2CCOCC2)cc1	none (no result: GPR7 antag, p-CIP stab down, T cell HTS, CHT allo act, CHT block)
Cc1cc(NC2CCCCC2)nc(NCc2ccccc2)n1	GPR7 antag 23.9 | GPR7 antag conf 50.8 | MCHR1 antag 80.7
CC(C)(C)c1ccc(-c2nnc(N)s2)cc1	CHT block -6 | CHT inh conf inactive | HEK293 CHT ctr inactive
CC(C)COCC(CN(Cc1ccccc1)c1ccccc1)N1CCCC1 (centres undefined)	GPR7 antag 46, CHT block -5.2 (no result: DSG3 Ab inh) | GPR7 antag conf 48 | MCHR1 antag 31 | CHT inh conf inactive | HEK293 CHT ctr inactive
CCC(=O)OC1c2ccccc2C(=O)N1Cc1ccccc1 (centres undefined)	none
COC(=O)[C@H]1C[C@@]2(O)CN(S(=O)(=O)c3ccc(C)cc3)C[C@@]2(OC(=O)Nc2cccs2)C[C@H]1C(=O)OC	none (no result: GPR7 antag, p-CIP stab down, T cell HTS, CHT allo act, CHT block)
CCCCCCCCC[n+]1cccc2c3ccccc3ccc21	GPR7 antag 75, CHT block -6.8 | GPR7 antag conf 80 | MCHR1 antag 80 | CHT inh conf 59% | HEK293 CHT ctr inactive
O=C1CC2CCCC(C1)S2=O (centres undefined)	none (no result: GPR7 antag, p-CIP stab down, T cell HTS, CHT allo act, CHT block)
CC(c1ccco1)N(C(=O)c1ccccc1NS(=O)(=O)c1ccc(Cl)c([N+](=O)[O-])c1)c1ccccn1 (centres undefined)	GPR7 antag 24, CHT block -7.8 | GPR7 antag conf inactive | MCHR1 antag 31 | CHT inh conf 66% | HEK293 CHT ctr inactive
CCn1c(SCC(=O)Nc2ccc(C(C)=O)cc2)nc2ccccc21	GPR7 antag 30.0 | GPR7 antag conf inactive | MCHR1 antag inactive
C[C@@H]1CN([C@@H](C)CO)C(=O)c2cc(NS(=O)(=O)c3cccs3)ccc2O[C@H]1CN(C)Cc1ccc(C(F)(F)F)cc1	none (no result: GPR7 antag, p-CIP stab down, CHT allo act, CHT block)
Cc1cc(NC(=O)OC2CCCCC2)ccc1[N+](=O)[O-]	none
COc1cccc(NC(=O)c2nc(S(C)(=O)=O)ncc2Cl)c1	GPR7 antag 33, CHT block -6.8 | GPR7 antag conf 42 | MCHR1 antag 33 | CHT inh conf 36% | HEK293 CHT ctr inactive
CC1CCN(C(=O)c2[nH]cnc2C(=O)Nc2ccccc2F)CC1	none (no result: GPR7 antag, p-CIP stab down, T cell HTS, CHT allo act, CHT block)
